Results on five compounds are retold here after ChEMBL document CHEMBL5523695, “Discovery of small molecule benzothiazole and indole derivatives tackling tau 2N4R and α-synuclein fibrils” (Bioorg Med Chem, 2024).

What is called inhibition is the drop in the measured response relative to a control, in per cent. By IC50 is commonly meant the concentration needed to halve the response being measured. A high value points to weaker potency in that assay.

The nature of data set [1]: Cytotoxicity against human M17D cells expressing doxycyclin-inducible alpha-syn-S3K::YFP inclusion-prone fusion protein assessed as reduction in cell confluency at 20 to 40 uM treated with compound starting from 24 hrs post plating followed by doxycyclin addition at 48 hrs and measured 96 hrs post plating by Incucyte-based analysis. It is filed as toxicity. The note with it: 72 h, dose 20-40 µM. In a few lines:
(§1)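 Dox-inducible M17D-TR/αS-3K::YFP neuroblastoma cells seeded at 30,000 per well. Compound added 24 h after plating at 1.25–40 μM, with 0.1 % DMSO as vehicle. Dox at 1 μg/mL final was added at 48 h. At 96 h, Incucyte imaging gave confluence fold change vs vehicle. N = 2 independent experiments, 6–12 wells total. Mean ± SD, one-way ANOVA with Dunnett's test.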

The target of data set [2] is T1, Microtubule-associated protein tau (Homo sapiens, UniProt P10636). Nature of the data set: Inhibition of unfolded tau 2N4R (unknown origin) aggregation expressed in Escherichia coli Rosetta BL21 cells assessed as reduction in formation of large dense accumulation of tau fibrils at 100 uM measured after 72 hrs by TEM analysis. In a few lines:
(§2)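 Recombinant tau 2N4R (6 μM) incubated with compound at 100 μM, or 0.25 % DMSO, in 10 mM PBS pH 7.4 for 72 h at 37 °C. Placed on Formvar-carbon copper grids for 1 min, rinsed, and negatively stained with 1 % uranyl acetate. TEM at 40k magnification, 100 kV.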

Data set [3] deals with Alpha-synuclein (Homo sapiens) (UniProt P37840). Briefly: Inhibition of recombinant alpha-Synuclein (unknown origin) aggregation assessed as reduction in protein fibril formation at 100 uM measured after 68 hrs by TEM analysis. In a few lines:
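α-Syn (2 μM) samples taken from the ThT kinetic runs after about 68 h at 37 °C, compound at 100 μM, vehicle 0.25 % DMSO. Applied to Formvar-carbon copper grids for 1 min, washed, and stained with 1 % uranyl acetate for 1 min. Imaged by TEM at 40k magnification, 100 kV.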

Data set [4] concerns the target T1, Microtubule-associated protein tau. Nature of the data set: Inhibition of unfolded tau 2N4R (unknown origin) aggregation expressed in Escherichia coli Rosetta BL21 cells assessed as reduction in protein fibril formation at 100 uM measured after 72 hrs by TEM analysis. In a few lines:
as §2

For data set [5], the target named is Alpha-synuclein (Homo sapiens) (UniProt P37840). Briefly: Inhibition of alpha-syn inclusion formation in human M17D cells expressing doxycyclin-inducible alpha-syn-S3K::YFP inclusion-prone fusion protein assessed as reduction in inclusions treated with compound starting from 24 hrs post plating followed by doxycyclin addition at 48 hrs and measured 96 hrs post plating by Incucyte-based analysis. The settings on record: time 72.0 hrs. It is filed as cell-based. In a few lines: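 M17D-TR/αS-3K::YFP cells seeded at 30,000 per well and dosed 24 h post-plating at 1.25–40 μM (vehicle 0.1 % DMSO). Transgene induced at 48 h with dox at 1 μg/mL final. At 96 h, Incucyte analysis of punctate YFP inclusions, expressed as fold change vs DMSO. Two independent experiments, 6–12 wells total, mean ± SD, Dunnett's post-hoc test.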

For data set [6], the target named is T1, Microtubule-associated protein tau. Nature of the data set: Inhibition of human tau 0N4R aggregation expressed in Escherichia coli Rosetta BL21 cells assessed as reduction in oligomer formation at 50 to 200 uM incubated for 10 mins in presence of 53W light exposure for 60 sec by PICUP assay. The note with it: dose 50-200 µM. In a few lines:
(§3)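 Tau 2N4R or 0N4R, expressed in-house from a pET30a construct in E. coli Rosetta BL21 and purified by heat step plus SP cation exchange, used at 10 μM in 10 mM phosphate buffer. Compound at 50, 100 and 200 μM. Ru(bpy)3 at 300 μM and APS at 6 mM, 60 s light exposure. Samples boiled at 95 °C for 10 min in reducing Laemmli buffer, then 16 % SDS-PAGE with Coomassie.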

The target in data set [7] is Alpha-synuclein (Homo sapiens) (UniProt P37840). Briefly: Inhibition of recombinant alpha-Synuclein (unknown origin) aggregation assessed as reduction in fluorescence intensity measured every 20 mins for 40 to 70 hrs by Thioflavin T based fluorescence analysis. The note with it: dose 3.125-25 µM, time 40-70 hrs.
Data set [8] has the same target. Briefly: Inhibition of recombinant alpha-Synuclein (unknown origin) aggregation assessed as reduction in oligomer formation at compound-protein ratio of 1:0.6 incubated for 10 mins in presence of 53W light exposure for 1 sec by PICUP assay. In a few lines:
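α-Syn (60 μM) in 10 mM phosphate buffer was cross-linked with Ru(bpy)3 (300 μM) and ammonium persulfate (6 mM), compound at 50, 100 or 200 μM. Light from a 53 W incandescent bulb for 1 s. Laemmli/2-mercaptoethanol added, then 95 °C for 10 min. Samples run on 16 % SDS-PAGE with Coomassie stain; oligomer bands at 35–40 kDa assessed. Controls lacked light or Ru(bpy)3.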

The target is the same in data set [9]. Nature of the data set: Inhibition of recombinant alpha-Synuclein (unknown origin) aggregation assessed as reduction in fluorescence intensity by measuring residual activity at 100 uM measured every 20 mins for 40 to 70 hrs by Thioflavin T based fluorescence analysis relative to control. The note with it: time 40-70 hrs. In a few lines: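 Recombinant α-syn (2 μM final) in 10 mM PBS pH 7.4 with 0.5 mM SDS and 300 mM NaCl. Compound at 100 μM final, ThT 20 μM, one borosilicate bead per well. Read at 37 °C every 20 min after 10 s shaking, ex 440/em 485 nm, for 40–70 h. Background was ThT plus 0.25 % DMSO without protein. Plateau fluorescence expressed as % of control, triplicates, mean ± SEM.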

Data set [10] concerns the target T1, Microtubule-associated protein tau. Briefly: Inhibition of tau 2N4R (unknown origin) aggregation expressed in Escherichia coli Rosetta BL21 cells assessed as reduction in oligomer formation at 50 to 200 uM incubated for 10 mins in presence of 53W light exposure for 60 sec by PICUP assay. The note with it: dose 50-200 µM. In a few lines: as §3
Data set [11] shares this target. Nature of the data set: Inhibition of unfolded tau 2N4R (unknown origin) aggregation expressed in Escherichia coli Rosetta BL21 cells assessed as reduction in short and fine needle like fibrils at 100 uM measured after 72 hrs by TEM analysis. In a few lines:
as §2

Data set [12] has the same target. Nature of the data set: Inhibition of unfolded tau 2N4R (unknown origin) aggregation expressed in Escherichia coli Rosetta BL21 cells assessed as appearance of rounded structures at 100 uM measured after 72 hrs by TEM analysis. In a few lines:
as §2

Data set [13] can be described thus: Cytotoxicity against human M17D cells expressing doxycyclin-inducible alpha-syn-S3K::YFP inclusion-prone fusion protein assessed as reduction in cell confluency at <20 uM treated with compound starting from 24 hrs post plating followed by doxycyclin addition at 48 hrs and measured 96 hrs post plating by Incucyte-based analysis. The settings on record: 72 h. It is filed as toxicity. In a few lines:
as §1

Data set [14] concerns the target T1, Microtubule-associated protein tau. Briefly: Inhibition of arachidonic acid-induced full-length four-repeat tau 2N4R (unknown origin) aggregation measured upto 19 hrs by TEM analysis.
Data set [15] in a line: Cytotoxicity against human M17D cells expressing doxycyclin-inducible alpha-syn-S3K::YFP inclusion-prone fusion protein assessed as reduction in cell confluency at 5 to 40 uM treated with compound starting from 24 hrs post plating followed by doxycyclin addition at 48 hrs and measured 96 hrs post plating by Incucyte-based analysis. The data set is classed as toxicity. The note with it: 72 h, dose 5-40 µM. In a few lines:
as §1

Data set [16] has as its target Alpha-synuclein (Homo sapiens) (UniProt P37840). Nature of the data set: Inhibition of alpha-syn (unknown origin) aggregation assessed as reduction in fluorescence by Thioflavin-T based fluorescence analysis relative to control. The note with it: concentration not given here. In a few lines: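 Recombinant α-syn monomer (2 μM final, diluted from a 280 μM stock in 20 mM Tris-HCl pH 7.4) in 10 mM PBS pH 7.4 with 0.5 mM SDS and 300 mM NaCl, one glass bead per well. Compound 100 μM final, ThT 20 μM, 0.25% DMSO. Ex/em 440/485 nm, read every 20 min at 37 °C with shaking, 40–70 h. Triplicates. Plateau fluorescence as % of control, background-corrected.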

Activity calls are given as the source filed them. No cut-off for these calls is given here.

T1 sequence (P10636 whole entry): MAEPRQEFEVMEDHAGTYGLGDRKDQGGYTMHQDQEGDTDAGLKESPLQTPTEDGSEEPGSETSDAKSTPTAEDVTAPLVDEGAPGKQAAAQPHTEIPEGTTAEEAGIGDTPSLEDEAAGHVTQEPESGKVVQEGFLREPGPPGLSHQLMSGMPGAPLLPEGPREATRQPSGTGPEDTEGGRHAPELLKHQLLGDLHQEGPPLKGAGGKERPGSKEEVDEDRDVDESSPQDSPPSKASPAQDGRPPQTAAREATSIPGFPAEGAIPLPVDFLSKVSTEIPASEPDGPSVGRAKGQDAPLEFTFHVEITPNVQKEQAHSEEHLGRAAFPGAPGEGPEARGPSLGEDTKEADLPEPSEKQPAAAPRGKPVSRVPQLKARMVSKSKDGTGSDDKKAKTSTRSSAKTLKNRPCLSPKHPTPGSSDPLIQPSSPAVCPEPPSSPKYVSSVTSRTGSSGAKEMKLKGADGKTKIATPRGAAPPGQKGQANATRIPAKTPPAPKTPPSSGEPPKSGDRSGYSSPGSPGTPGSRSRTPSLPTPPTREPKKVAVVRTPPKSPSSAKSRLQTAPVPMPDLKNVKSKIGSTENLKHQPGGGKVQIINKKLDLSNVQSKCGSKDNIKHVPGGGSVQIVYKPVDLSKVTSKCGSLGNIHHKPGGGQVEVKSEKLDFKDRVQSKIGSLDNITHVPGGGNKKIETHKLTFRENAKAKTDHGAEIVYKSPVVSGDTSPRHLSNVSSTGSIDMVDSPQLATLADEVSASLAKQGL

Take `O=C(Nc1ccc([N+](=O)[O-])cc1)Nc1cccc2[nH]ccc12`: the figures for the Activity entry in data set [1], in data set [9] and in data set [13] were “Toxic”, 4% and “Non-Toxic”, respectively. The inhibition entry in data set [2], in data set [3], in data set [4], in [5], in data set [8] and in data set [11] was “Active” each time. For the same compound, the inhibition entry in data set [12] is “Active”. Also, the inhibition entry in data set [6] and in [10] was “inactive” throughout. Moreover, the inhibition entry in data set [7] was “Dose-Dependent Effect”.
Turning to `O=C(Nc1ccc([N+](=O)[O-])cc1)Nc1ccc2[nH]ccc2c1`, the Activity result was “Toxic” in data set [1], 2.9% in data set [9] and “Non-Toxic” in [13]. For the same compound, the inhibition result in data set [2], in [3], in data set [4], in data set [5], in data set [11] and in [12] was “Active” in each case. For the same compound, the inhibition result in [6] and in data set [10] was “inactive” throughout.
The compound `CCC(/C=C1\Sc2ccc(OC)cc2N1CCO)=C\c1sc2ccc(OC)cc2[n+]1CCO` returned an IC50 in data set [14] of 300 nM.
For `O=C(Nc1ccc([N+](=O)[O-])cc1)Nc1ccc2cc[nH]c2c1`, the inhibition entry in [2], in data set [3], in [4], in data set [11] and in [12] was “Active” each time. Besides, the inhibition entry in data set [5] is “Dose-Dependent Effect”. Moreover, the inhibition result in data set [6] and in [10] was “inactive” each time. In addition, the Activity in [9] is 3.6%; in [15], “Toxic”.
Consider `O=C(O[C@@H]1Cc2c(O)cc(O)cc2O[C@@H]1c1cc(O)c(O)c(O)c1)c1cc(O)c(O)c(O)c1`, for which the inhibition in data set [16] stood at 90%.
